Compound activity: PubChem BioAssay, several laboratories
Shown are actives, neighbours in structure and some others; about 2.2% of the full set was active somewhere.
PABP polyA inh = PABP poly(A) RNA binding inhibitors, primary screen, biochemical, fluorescence polarization, uHTS. Polyadenylate-binding protein 1 (Homo sapiens), P11940. calls only at 35 µM. 1% of 290,000 active;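 also: calls also rest on retests at 20 µM and on dose response follow-up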
Target sequence (P11940 whole entry, looked up): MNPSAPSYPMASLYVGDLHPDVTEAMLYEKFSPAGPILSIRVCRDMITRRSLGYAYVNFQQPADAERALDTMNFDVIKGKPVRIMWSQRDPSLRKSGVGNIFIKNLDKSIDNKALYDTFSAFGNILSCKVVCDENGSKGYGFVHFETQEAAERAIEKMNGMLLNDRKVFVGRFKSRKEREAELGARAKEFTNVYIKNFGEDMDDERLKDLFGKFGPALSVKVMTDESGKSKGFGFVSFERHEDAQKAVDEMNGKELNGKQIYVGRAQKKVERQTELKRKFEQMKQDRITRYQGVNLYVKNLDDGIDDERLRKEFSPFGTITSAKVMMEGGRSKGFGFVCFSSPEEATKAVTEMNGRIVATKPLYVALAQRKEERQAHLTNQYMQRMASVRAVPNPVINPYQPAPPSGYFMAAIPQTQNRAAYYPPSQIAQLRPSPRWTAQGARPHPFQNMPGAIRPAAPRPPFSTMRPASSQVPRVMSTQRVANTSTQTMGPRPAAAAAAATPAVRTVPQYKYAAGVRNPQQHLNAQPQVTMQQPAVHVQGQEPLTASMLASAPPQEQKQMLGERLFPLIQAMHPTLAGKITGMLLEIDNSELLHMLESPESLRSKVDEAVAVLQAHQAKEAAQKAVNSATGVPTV
VIM-2 inh = VIM-2 metallo-beta-lactamase inhibitors, primary screen, biochemical, epi-absorbance readout, Pseudomonas aeruginosa enzyme; 0.89% of 290,000 active; inhibition, % at 5.6 µM; purified VIM-2, nitrocefin hydrolysis, epi-absorbance fluorescence;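 active = inhibition above the mean of all tested compounds plus 3 SD, cutoff set per screening run, cut at about 7.5% in these data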;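 also: red hydrolysis product quenches plate fluorescence so inhibitors raise well fluorescence; 0% = enzyme with DMSO and 100% = DMSO without enzyme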
PABP1 MLLE inh = inhibitors of PABP1 MLLE–PAM2 peptide binding, primary screen, biochemical, fluorescence polarization, FITC-PAM2, GST-MLLE; Polyadenylate-binding protein 1 (Homo sapiens), P11940; inhibition, % at 20 µM; 0.36% of 360,000 active; in the data active = inhibition above about 35%, passing the limit was not always enough;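 also: plate controls were DMSO wells with GST-MLLE for no effect and wells lacking GST-MLLE protein for full effect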
IMP-1 inhibitor = IMP-1 metallo-beta-lactamase inhibitors, primary screen, biochemical, epi-absorbance readout, Pseudomonas aeruginosa enzyme; metallo-beta-lactamase IMP-1 (Pseudomonas aeruginosa); purified IMP-1, nitrocefin hydrolysis, epi-absorbance fluorescence; inhibition, % at 5.6 µM; 0.45% of 290,000 active;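 active = inhibition above the mean plus 3 SD of all compounds in the same screening run, cut at about 4.5% in these data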;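 also: 0% = IMP-1 with DMSO and 100% = DMSO wells lacking enzyme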
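System: Purified recombinant IMP-1 metallo-beta-lactamase enzyme | Measured by: Fluorescence quenching readout, ex 480/em 530 nm | Replication: Singlicate | Incubation: 15 min preincubation plus 25 min reaction at 25 °C | Evaluation: Percent inhibition from optical density relative to buffer-blank wells | Benchmarks: DMSO with and without IMP-1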
eIF4H inh = human eIF4H binding inhibitors, primary screen, translation initiation inhibitor project, biochemical, uHTS, fluorescence polarization; Eukaryotic translation initiation factor 4H (Homo sapiens), Q15056; eIF4H fluorescence polarization binding assay; inhibition, % at 35 µM; 0.94% of 290,000 active; AID 2012, 2009;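 also: calls also rest on retests at 20 µM and on dose response follow-up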
* hit, by the source's call. Unless noted, no rule for the calls is given here.

What do the screens show for `CC(C)(C)OC(=O)N1CCC(C(=O)Nc2ccc(C(=O)NCc3ccccc3)cc2)CC1`?
PABP1 MLLE inh: 11

What do the screens show for `COc1ccc(-n2sc3ccc(F)cc3c2=O)cc1`?
PABP1 MLLE inh: 41*

How did Cn1cc(Br)c(C(=O)N/N=C/c2cc3ccccc3nc2Cl)n1 do in these assays?
PABP polyA inh: inactive; VIM-2 inh: -1; PABP1 MLLE inh: 5; IMP-1 inhibitor: -3; eIF4H inh: -7

Results for CC(/C=C\c1ccccc1)=C/C(=O)O ?
PABP polyA inh: inactive; VIM-2 inh: -2; PABP1 MLLE inh: 14; IMP-1 inhibitor: -2; eIF4H inh: 6

What do the screens show for `O=C(/C=C/c1ccco1)NC(=S)Nc1ccc(N2CCCC2)cc1`?
PABP polyA inh: active; VIM-2 inh: 0; PABP1 MLLE inh: 36*; IMP-1 inhibitor: 1; eIF4H inh: 93*

What do the screens show for `C=C(C)CN1C(=O)c2ccccc2C1=O`?
PABP polyA inh: active; VIM-2 inh: -3; PABP1 MLLE inh: -3; IMP-1 inhibitor: -2; eIF4H inh: 57

How did COC(=O)c1ccc(NC(=S)Nc2ccc3ccccc3c2)cc1 do in these assays?
PABP polyA inh: inactive; VIM-2 inh: 2; PABP1 MLLE inh: 11; IMP-1 inhibitor: 5.2*; eIF4H inh: -13

What do the screens show for `CC(OC(=O)c1nc(Cl)ccc1Cl)C(=O)c1ccccc1` (stereo unspecified)?
PABP1 MLLE inh: 9

What do the screens show for `COc1ccc(-c2c(C)nc(N)nc2-c2ccc(OC)cc2O)cc1`?
PABP polyA inh: active; VIM-2 inh: -4; PABP1 MLLE inh: 31; IMP-1 inhibitor: -4; eIF4H inh: 66*

Results for COc1cccc2c1-c1c(O)cccc1C2=O ?
PABP polyA inh: inactive; VIM-2 inh: 11*; PABP1 MLLE inh: 7; IMP-1 inhibitor: -1; eIF4H inh: 43

What do the screens show for `CCCS(=O)(=O)N1CCN=C1SCc1cccnc1`?
PABP polyA inh: inactive; VIM-2 inh: -2; PABP1 MLLE inh: 40*; IMP-1 inhibitor: 0; eIF4H inh: 1

What do the screens show for `Cc1cc(C)c2nc(-c3ccccn3)cc(C(=O)n3cccn3)c2c1`?
PABP polyA inh: active; VIM-2 inh: -4; PABP1 MLLE inh: -4; IMP-1 inhibitor: -3; eIF4H inh: 25

How did Cc1cc2c(c(=O)o1)C(CCC1CCCCC1)C(C#N)=C(N)O2 (stereo unspecified) do in these assays?
PABP polyA inh: inactive; VIM-2 inh: -2; PABP1 MLLE inh: -79; IMP-1 inhibitor: 11*; eIF4H inh: 65

Results for CC(=O)OCC12COC3c4ccccc4OC(C)(CC1C)C3C2C (stereo unspecified) ?
PABP polyA inh: inactive; VIM-2 inh: -3; PABP1 MLLE inh: 12; IMP-1 inhibitor: -3; eIF4H inh: 1

How did O=C(O)CN1CCCC1=Nc1ccccc1 do in these assays?
PABP polyA inh: inactive; VIM-2 inh: 2; PABP1 MLLE inh: -3; IMP-1 inhibitor: 4.8*; eIF4H inh: -13

Results for Nc1cccc(C(=O)OCC(=O)Nc2cccc3c2C(=O)c2ccccc2C3=O)c1 ?
PABP polyA inh: inactive; VIM-2 inh: 0; PABP1 MLLE inh: 128; IMP-1 inhibitor: -2; eIF4H inh: 9

What do the screens show for `COc1ccccc1NC(=O)NCc1ccc(C)n1C`?
PABP polyA inh: inactive; VIM-2 inh: 11*; PABP1 MLLE inh: -5; IMP-1 inhibitor: 2; eIF4H inh: 53

How did O=C(CN1C(=O)/C(=C/c2ccco2)SC1=S)Nc1ccc(O)c(C(=O)O)c1 do in these assays?
PABP polyA inh: active; VIM-2 inh: -3; PABP1 MLLE inh: -15; IMP-1 inhibitor: 3; eIF4H inh: 81*

What do the screens show for `CN1CCC(=NNC(=O)c2cc(-c3ccc(Cl)cc3)n[nH]2)CC1`?
PABP polyA inh: inactive; VIM-2 inh: -1; PABP1 MLLE inh: -14; IMP-1 inhibitor: 0; eIF4H inh: -4

Results for N#C/C(=C\C=C\c1ccccc1[N+](=O)[O-])C(=O)NCc1ccccc1 ?
PABP polyA inh: inactive; VIM-2 inh: -5; PABP1 MLLE inh: 9; IMP-1 inhibitor: -3; eIF4H inh: 8

Results for Clc1nn2cnnc2c2ccccc12 ?
PABP polyA inh: inactive; VIM-2 inh: 0; PABP1 MLLE inh: 3; IMP-1 inhibitor: -4; eIF4H inh: 11

How did CC(C)(C)c1ccc(C(=O)OC/C(O)=C(\C#N)c2nc3ccccc3s2)cc1 do in these assays?
PABP polyA inh: inactive; VIM-2 inh: -2; PABP1 MLLE inh: 7; IMP-1 inhibitor: -2; eIF4H inh: -2

Results for NC(=O)NC(=O)COC(=O)c1ccc(Cl)c(S(=O)(=O)N(Cc2ccccc2)c2ccc(Cl)cc2)c1 ?
PABP polyA inh: active; VIM-2 inh: -2; PABP1 MLLE inh: 7; IMP-1 inhibitor: -1; eIF4H inh: 83

What do the screens show for `CCn1c(CSc2nc3ccccc3s2)nnc1SCC(=O)c1ccc(O)c(O)c1`?
PABP polyA inh: active; VIM-2 inh: 1; PABP1 MLLE inh: -57; IMP-1 inhibitor: -3; eIF4H inh: 52*

Results for CCOc1cc(/C=C2/C(=O)ON=C2C)ccc1OCc1ccccc1 ?
PABP polyA inh: active; VIM-2 inh: -4; IMP-1 inhibitor: -2; eIF4H inh: inconclusive

Results for COCCNC(=O)C(c1cccs1)N(Cc1cccs1)C(=O)Cn1nnc2ccccc21 (stereo unspecified) ?
PABP polyA inh: inactive; VIM-2 inh: 0; PABP1 MLLE inh: 2; IMP-1 inhibitor: 4.6*; eIF4H inh: -2

How did OC(c1cccs1)(c1cccs1)C1C[N+]2(CF)CCC1CC2 (stereo unspecified) do in these assays?
PABP polyA inh: inactive; VIM-2 inh: -2; PABP1 MLLE inh: -3; IMP-1 inhibitor: -2; eIF4H inh: 1

How did COc1ccc(C(=O)N/N=C(\C)c2ccc3c(c2)C2C=CCC2C(c2ccccc2)N3)cc1 (stereo unspecified) do in these assays?
PABP polyA inh: inactive; VIM-2 inh: -4; PABP1 MLLE inh: 11; IMP-1 inhibitor: -1; eIF4H inh: -4

Results for Nc1nc(NCCCN2CCOCC2)nc(Nc2ccc(Cl)cc2)c1[N+](=O)[O-] ?
PABP polyA inh: inactive; VIM-2 inh: 7; PABP1 MLLE inh: 14; IMP-1 inhibitor: -3; eIF4H inh: -5

Results for O=[N+]([O-])c1ccc(CSc2ccc(S(=O)(=O)N3CCOCC3)cn2)cc1 ?
PABP1 MLLE inh: 37*
